Reference: ChEMBL document CHEMBL2069278, “Novel substituted benzothiophene and thienothiophene carboxanilides and quinolones: synthesis, photochemical synthesis, DNA-binding properties, antitumor evaluation and 3D-derived QSAR analysis” (J Med Chem, 2012)
The source made the active and inactive calls. The calls are words filed in the database; no cut-off is given here.

Experiments:
NCI-H460 = assay: Cytotoxicity against human H460 cells after 72 hrs by MTT assay; type: functional, cell-based; settings: NCI-H460, 72 h
Summary of the method: (§1)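 Cells seeded on day 0 at 1 × 10^4 to 3 × 10^4 cells/mL (adherent lines in DMEM, MOLT-4 in suspension in RPMI, 10% FBS, 37 °C, 5% CO2); 10-fold dilutions 10−8–10−4 M for 72 h; MTT, OD 570 nm; percentage growth versus time-zero and control; IC50 by linear regression; quadruplicate, at least two experiments.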

MCF7 = assay: Cytotoxicity against human MCF7 cells after 72 hrs by MTT assay; type: functional, cell-based; settings: MCF7, 72 h; summary of the method: as §1
MOLT-4 = assay: Cytotoxicity against human MOLT4 cells after 72 hrs by MTT assay; type: functional, cell-based; settings: MOLT-4, 72 h; summary of the method: as §1
SW-620 = assay: Cytotoxicity against human SW620 cells after 72 hrs by MTT assay; type: functional, cell-based; settings: SW-620, 72 h; summary of the method: as §1
HCT-116 = assay: Cytotoxicity against human HCT116 cells after 72 hrs by MTT assay; type: functional, cell-based; settings: HCT-116, 72 h; summary of the method: as §1
[1] = target: DNA topoisomerase 2-alpha (Homo sapiens) (UniProt P11388); assay: Inhibition of human topoisomerase 2-mediated DNA cleavage at 50 uM incubated for 45 mins followed by enzyme addition measured after 30 mins by agarose gel electrophoresis
Summary of the method: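 Compounds (50 μM) incubated with 350 ng supercoiled pUC19 before topoisomerase II addition; gel quantified for percentage poisoning normalized to etoposide at the same concentration.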

Chain of DNA topoisomerase 2-alpha (Homo sapiens) (P11388 whole entry): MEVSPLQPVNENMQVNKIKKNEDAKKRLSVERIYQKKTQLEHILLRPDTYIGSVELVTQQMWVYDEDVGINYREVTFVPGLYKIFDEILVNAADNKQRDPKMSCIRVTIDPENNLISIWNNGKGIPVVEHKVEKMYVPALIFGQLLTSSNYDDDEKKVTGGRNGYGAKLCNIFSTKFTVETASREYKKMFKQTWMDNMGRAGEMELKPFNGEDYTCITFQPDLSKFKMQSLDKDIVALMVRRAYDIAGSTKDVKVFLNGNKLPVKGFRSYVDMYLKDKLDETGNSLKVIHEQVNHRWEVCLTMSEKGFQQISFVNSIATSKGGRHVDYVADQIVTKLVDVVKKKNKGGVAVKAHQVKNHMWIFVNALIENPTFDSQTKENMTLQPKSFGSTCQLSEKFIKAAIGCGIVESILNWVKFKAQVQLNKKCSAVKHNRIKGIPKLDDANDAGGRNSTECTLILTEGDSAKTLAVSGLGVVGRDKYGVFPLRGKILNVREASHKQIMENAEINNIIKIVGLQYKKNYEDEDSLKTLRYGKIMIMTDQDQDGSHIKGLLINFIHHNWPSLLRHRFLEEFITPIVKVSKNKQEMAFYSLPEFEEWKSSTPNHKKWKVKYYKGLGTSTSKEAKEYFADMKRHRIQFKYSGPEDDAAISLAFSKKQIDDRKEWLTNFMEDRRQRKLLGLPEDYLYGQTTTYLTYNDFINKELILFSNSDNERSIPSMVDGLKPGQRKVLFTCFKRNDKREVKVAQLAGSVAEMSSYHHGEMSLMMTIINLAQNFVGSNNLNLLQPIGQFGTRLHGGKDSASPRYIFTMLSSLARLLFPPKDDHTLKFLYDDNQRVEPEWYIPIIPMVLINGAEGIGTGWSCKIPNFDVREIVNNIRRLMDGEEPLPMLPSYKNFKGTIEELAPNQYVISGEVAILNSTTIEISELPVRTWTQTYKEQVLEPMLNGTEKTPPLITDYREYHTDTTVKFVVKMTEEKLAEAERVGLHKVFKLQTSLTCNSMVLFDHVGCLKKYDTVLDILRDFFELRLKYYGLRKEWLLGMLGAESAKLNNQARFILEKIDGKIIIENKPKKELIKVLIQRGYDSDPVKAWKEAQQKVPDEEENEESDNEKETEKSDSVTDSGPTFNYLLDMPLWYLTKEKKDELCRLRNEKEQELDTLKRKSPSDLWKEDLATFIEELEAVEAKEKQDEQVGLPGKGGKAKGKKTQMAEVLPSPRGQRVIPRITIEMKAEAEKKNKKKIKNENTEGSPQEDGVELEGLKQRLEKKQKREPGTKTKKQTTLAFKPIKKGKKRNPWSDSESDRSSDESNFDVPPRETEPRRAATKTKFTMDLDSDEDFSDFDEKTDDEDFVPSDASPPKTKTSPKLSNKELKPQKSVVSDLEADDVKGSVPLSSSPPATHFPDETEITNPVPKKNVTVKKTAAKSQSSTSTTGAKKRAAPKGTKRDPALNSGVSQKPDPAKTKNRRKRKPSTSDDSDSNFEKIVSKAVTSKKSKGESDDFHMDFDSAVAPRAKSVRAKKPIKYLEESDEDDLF

inhibition [1] | SMILES | IC50 (NCI-H460) | IC50 (MCF7) | IC50 (MOLT-4) | IC50 (SW-620) | IC50 (HCT-116)
– | Cn1c(=O)c2sc3sccc3c2c2cc(C#N)ccc21 | > 10 µM | > 10 µM | 4.8 µM | > 10 µM | > 10 µM
– | CN(C)CCCNC(=O)c1ccc2[nH]c(=O)c3sc4cc(Br)ccc4c3c2c1 | 2 µM | 2 µM | 1 µM | 0.4 µM | 0.4 µM
– | CN(C)CCCNC(=O)c1ccc(NC(=O)c2sc3cc(Br)ccc3c2Cl)cc1 | 2 µM | 2 µM | 2 µM | 2 µM | 2 µM
– | CN(C)CCCNC(=O)c1ccc(NC(=O)c2sc3ccccc3c2Cl)cc1 | 3 µM | 7 µM | – | – | 7 µM
– | CCOC(=O)c1ccc2c(Cl)c(C(=O)Nc3ccc(C(=O)NCCCN(C)C)cc3)sc2c1 | 2 µM | 5 µM | 2 µM | 2 µM | 3 µM
– | CN(C)CCCNC(=O)c1ccc(NC(=O)c2sc3cc([N+](=O)[O-])ccc3c2Cl)cc1 | 2 µM | 2 µM | 2 µM | 1 µM | 2 µM
Active | COc1cc([C@@H]2c3cc4c(cc3[C@@H](O[C@@H]3O[C@@H]5CO[C@@H](C)O[C@H]5[C@H](O)[C@H]3O)[C@H]3COC(=O)[C@H]23)OCO4)cc(OC)c1O | – | – | – | – | –
– | CN(C)CCCNC(=O)c1ccc2[nH]c(=O)c3sc4cc([N+](=O)[O-])ccc4c3c2c1 | 23 µM | 3 µM | 2 µM | 2 µM | 2 µM
– | CCOC(=O)c1ccc2c(c1)sc1c(=O)[nH]c3ccc(C(=O)NCCCN(C)C)cc3c12 | 3 µM | 3 µM | 1 µM | 1 µM | 2 µM
– | Cn1c(=O)c2sc3cc(C#N)ccc3c2c2ccccc21 | > 10 µM | > 10 µM | ≥ 10 µM | > 10 µM | > 10 µM
– | Cn1c(=O)c2sc3sccc3c2c2cc(C3=NCCN3)ccc21 | 1 µM | 2 µM | 2 µM | 0.3 µM | 1 µM
– | Cc1ccc2c(c1)sc1c(=O)[nH]c3ccc(C(=O)NCCCN(C)C)cc3c12 | 2 µM | 2 µM | 1 µM | 0.4 µM | 1 µM
– | Cc1ccc2c(Cl)c(C(=O)Nc3ccc(C(=O)NCCCN(C)C)cc3)sc2c1 | 2 µM | 3 µM | 2 µM | 2 µM | 3 µM
– | Cn1c(=O)c2sc3ccccc3c2c2cc(C#N)ccc21 | > 10 µM | > 10 µM | 8.7 µM | > 10 µM | > 10 µM
– | CN(C)CCCNC(=O)c1ccc2[nH]c(=O)c3sc4ccccc4c3c2c1 | 2 µM | 2 µM | 1 µM | 1 µM | 1 µM
